Experimental data taken from ChEMBL document CHEMBL1158062, “Cyclopentenones, scaffolds for organic syntheses produced by the endophytic fungus mitosporic dothideomycete sp. LRUB20” (J Nat Prod, 2006).
≈ marks a conversion by molar mass, not a printed value. Calls of active or inactive are those of the source. No cut-off for these calls is given here.

Assays:
[1] = tested on: Mycobacterium tuberculosis; experiment: Antimycobacterial activity against Mycobacterium tuberculosis H37Ra by microplate alamar blue assay; type: functional
In short: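 M. tuberculosis H37Ra grown in Middlebrook 7H9 broth and tested in a microplate Alamar Blue assay, with MIC as the read-out. Isoniazid and kanamycin sulfate were run as standard drugs.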

Vero [2] = experiment: Cytotoxicity against african green monkey Vero cells by SRB assay; type: cell-based; conditions: chlorocebus sabaeus
In short: (§1)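 Colorimetric cytotoxicity read-out following the Skehan method, run on Vero, KB, NCI-H187 and BC cell lines, with ellipticine included as the reference compound; result reported as IC50.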

KB [3] = experiment: Cytotoxicity against human KB cells by SRB assay; type: functional, cell-based; in short: as §1
NCI-H187 [4] = experiment: Cytotoxicity against human NCI-H187 cells by SRB assay; type: functional, cell-based; in short: as §1
BC [5] = experiment: Cytotoxicity against BC cells by SRB assay; type: functional, cell-based; in short: as §1
Vero [6] = experiment: Cytotoxicity against african green monkey Vero cells at 50 ug/ml by SRB assay; type: cell-based; conditions: chlorocebus sabaeus
KB [7] = experiment: Cytotoxicity against human KB cells at 50 ug/ml by SRB assay; type: functional, cell-based
NCI-H187 [8] = experiment: Cytotoxicity against human NCI-H187 cells at 50 ug/ml by SRB assay; type: functional, cell-based
BC [9] = experiment: Cytotoxicity against BC cells at 50 ug/ml by SRB assay; type: functional, cell-based

| SMILES | MIC [1] [µg/mL] | IC50 (Vero [2]) [µg/mL] | Activity (KB [3]) | Activity (NCI-H187 [4]) | Activity (BC [5]) | Activity (Vero [6]) | Activity (KB [7]) | Activity (NCI-H187 [8]) | Activity (BC [9]) |
| --- | --- | --- | --- | --- | --- | --- | --- | --- | --- |
| C[C@@H]1CC/C(=N\Nc2ccc([N+](=O)[O-])cc2[N+](=O)[O-])[C@@H]1CO | 200 (≈ 649 µM) | 21.7 (≈ 70.4 µM) | inactive | inactive | inactive | – | – | – | – |
| COC(=O)c1cc(O)cc(OC)c1Oc1cc(C)cc(O)c1C(=O)O [ASTERRIC ACID] | 200 (≈ 574 µM) | – | – | – | – | Not Active | inactive | inactive | inactive |
| CC1=C(CO)/C(=N/Nc2ccc([N+](=O)[O-])cc2[N+](=O)[O-])CC1 | – | – | – | – | – | Not Active | inactive | inactive | inactive |
| CC1=C(CO)C(=O)CC1 | 200 (≈ 1590 µM) | – | – | – | – | Not Active | inactive | inactive | inactive |
